Measurements from different studies.
Each line is one published result; the experiments were not run side by side.
Target: Rhodopsin kinase GRK7 (GRK7, Homo sapiens, UniProt Q8WTQ7)
Sequence (Q8WTQ7 1-553, as in one of the studies): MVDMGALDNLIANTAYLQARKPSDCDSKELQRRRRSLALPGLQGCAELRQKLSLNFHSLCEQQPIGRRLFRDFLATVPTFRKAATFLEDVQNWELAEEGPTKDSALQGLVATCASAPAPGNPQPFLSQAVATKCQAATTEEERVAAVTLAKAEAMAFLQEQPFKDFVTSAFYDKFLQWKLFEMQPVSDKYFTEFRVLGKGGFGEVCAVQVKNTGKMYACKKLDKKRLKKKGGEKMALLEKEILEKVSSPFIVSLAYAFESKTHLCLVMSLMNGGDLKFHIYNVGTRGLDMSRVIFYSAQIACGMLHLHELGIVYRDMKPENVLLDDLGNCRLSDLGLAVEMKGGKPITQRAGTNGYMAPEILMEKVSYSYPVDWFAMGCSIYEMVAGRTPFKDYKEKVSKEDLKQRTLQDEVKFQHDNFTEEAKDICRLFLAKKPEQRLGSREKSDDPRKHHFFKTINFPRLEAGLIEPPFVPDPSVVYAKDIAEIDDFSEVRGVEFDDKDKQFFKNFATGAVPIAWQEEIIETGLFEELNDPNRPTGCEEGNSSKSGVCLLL

SMILES | observed | action | technique | concentration | quantity | result
Cc1sc(C(=O)NC2COC2)cc1-n1cc(NC(=O)Nc2c(F)cccc2Cl)cn1 | enzyme activity | inhibitor | – | 10 µM | remaining activity | 99.9%
Cc1cnc(NC2CCOCC2)nc1-n1cnc(C(=O)NC(CN)c2cc(F)cc(Cl)c2)c1 (stereo not drawn) | enzyme activity | inhibitor | radiometric | 1 µM | remaining activity | 85%
Cc1cc(NC(=O)c2cccc3cc(-c4cccc5[nH]nc(N)c45)ccc23)ccc1F | enzyme activity | inhibitor | – | 0.1 µM | activity vs control | 114%
Cc1ccc(NC(=O)c2ccc(C)c(C(F)(F)F)c2)cc1C#Cc1nn(C2CCC(O)CC2)c2ncnc(N)c12 (stereo not drawn) | cell-free assay | – | – | 10 µM | remaining signal | 101%
Nc1ncnc2occ(-c3ccc(NC(=O)Nc4cc(C(F)(F)F)ccc4F)cc3)c12 | cell-free assay | inhibitor | – | 20 µM | remaining signal | 77%
Cc1ccc(C(=O)NCc2ccsc2)cc1C#Cc1cn(C(C)C)c2ncnc(N)c12 | enzyme activity | inhibitor | – | 1 µM | activity vs control | 100%
O=C(Nc1cnn(-c2csc(C(=O)NC3COC3)c2)c1)Nc1ccccc1Cl | enzyme activity | inhibitor | – | 5 µM | remaining activity | 96.4%
COc1cc2c(N3CCN(C(=O)Nc4ccc(OC(C)C)cc4)CC3)ncnc2cc1OCCCN1CCCCC1 | cell-free assay | – | – | 0.5 µM | remaining signal | 104%
O=C(N1CCS(=O)(=O)CC1)N1C[C@H](c2ccc(OC(F)(F)F)cc2)C[C@H](c2nc(C3CC3)no2)C1 | cell-free assay | – | competition with immobilised ligand | 1 µM | remaining binding | 100%
CCN(CC)c1ccc(C2=NNC(=O)CC2C)cc1[N+](=O)[O-] (stereo not drawn) | enzyme activity | inhibitor | – | 10 µM | remaining activity | 100%
O=C(O)[C@@H]1[C@@H](Cn2nnc3ccccc3c2=O)CC[C@H]1C(=O)c1ccc(OCCC2CCOCC2)cc1 | cell-free assay | – | competition with immobilised ligand | 1 µM | remaining binding | 100%
O=C1NC(=O)c2cc(Nc3ccc(F)cc3)c(Nc3ccc(F)cc3)cc21 | cell-free assay | – | – | 0.5 µM | remaining signal | 106%
Cc1c(NC(=O)c2cc(C(N)=O)nc3cc(F)ccc23)c(C(F)(F)F)nn1Cc1ccc(C#N)cc1 | cell-free assay | – | competition with immobilised ligand | 1 µM | remaining binding | 75%
CC(C)(C)c1nc2c(s1)c1nc(N)ncc1c1ccc(NS(=O)(=O)c3c(F)cccc3F)c(F)c12 | enzyme activity | inhibitor | radiometric | 1 µM | remaining activity | 81%
CO[C@@H](C)c1c(Nc2ccc([C@H](N(C)C(=O)C3CCS(=O)(=O)CC3)C(F)(F)F)cc2)cnc2cc(Cl)nn12 | cell-free assay | – | competition with immobilised ligand | 1 µM | remaining binding | 100%
CN1CC(Oc2cnc(C#N)cc2-c2ccn3nc(NC(=O)C4CC4)cc3c2)C1 | enzyme activity | inhibitor | – | 1 µM | inhibition | -8%
CS(=O)(=O)c1cc(C2(NC(=O)c3cncc4c3cnn4-c3ccc(F)cc3)CC2)ccn1 | cell-free assay | – | competition with immobilised ligand | 1 µM | remaining binding | 96%
COc1cc2ncnc(Nc3ccc(Oc4ccccc4)cc3C)c2cc1OC | enzyme activity | inhibitor | – | 1 µM | inhibition | -3%
